# In the library only some 2.8% were active in any assay of this set; here they are far more common.
# EP2 antag: human EP2 receptor antagonists, primary screen, TR-FRET cAMP, C6 glioma cells. Prostaglandin E2 receptor EP2 subtype (Homo sapiens), P43116. C6 glioma cells expressing human EP2; cells stimulated with saturating PGE2. inhibition, % at 25 µM. actives 0.52% (n = 260,000). AID 1422, 2008;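 active = percent inhibition above 40 after rounding to a whole number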;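 note: rat C6 glioma host cells with rolipram phosphodiesterase inhibitor present; the protocol text gives 20 µM as final concentration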
# Target sequence (P43116 whole entry, looked up): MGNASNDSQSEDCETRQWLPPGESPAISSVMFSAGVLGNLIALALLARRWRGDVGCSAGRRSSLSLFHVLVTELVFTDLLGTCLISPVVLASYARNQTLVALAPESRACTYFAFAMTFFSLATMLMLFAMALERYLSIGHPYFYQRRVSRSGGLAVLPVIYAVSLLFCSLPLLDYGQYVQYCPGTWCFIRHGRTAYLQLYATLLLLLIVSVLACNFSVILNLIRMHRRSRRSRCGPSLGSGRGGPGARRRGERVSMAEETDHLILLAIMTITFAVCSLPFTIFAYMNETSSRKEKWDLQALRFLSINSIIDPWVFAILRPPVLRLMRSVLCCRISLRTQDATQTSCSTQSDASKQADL
# NPY-Y1 antag: NPY-Y1 receptor antagonists, primary screen, cell-based. Neuropeptide Y receptor type 1 (Homo sapiens), P25929. HEK293-CNG Y1 cells, membrane potential fluorescence; NPY at EC95, then isoproterenol. inhibition, % at 3.6 µM. actives 1% (n = 200,000);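 active = inhibition above the campaign mean inhibition of all tested compounds plus 3 SD, cut at about 20% in these data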;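 note: 0% = DMSO wells given NPY plus isoproterenol and 100% = isoproterenol alone without NPY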
#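 Benchmarks – high control isoproterenol alone, low control NPY with isoproterenol · Material – HEK293 Y1/CNG channel cell line · Times – dye 3 h, compound 60 min room temperature, stimulation 45 min · Probe or stimulus – NPY (25 nM), isoproterenol (1 µM), Ro 20-1724 (25 µM) · Evaluation – % inhibition of NPY effect · Signal – fluorescence, membrane potential probe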
# EP2 mod: EP2 receptor modulators, cAMP readout, primary screen, cell-based, HTRF cAMP, PGE2 stimulation; EP2-expressing cells, cAMP HTRF FRET, PGE2 co-stimulation; induction, % at 25 µM; actives 0.83% (n = 260,000);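 active = compounds whose cAMP rise, as percent of the full-agonist control response, exceeds 60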;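 note: rat C6 glioma line stably carrying human EP2 under a CMV promoter; the protocol text gives 20 µM as final concentration; 100% = response of wells given 1 µM PGE2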
# NPY2 pot ag: NPY-Y2 potentiators or agonists, primary screen, cell-based; activation, % at 3.6 µM; Neuropeptide Y receptor type 2 (Homo sapiens), P49146; cells expressing NPY-Y2, potentiator/agonist read-out; actives 0.45% (n = 220,000); in the data active = activation above about 27%;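 note: cells stimulated with NPY near EC25 plus isoproterenol at EC100; 0% = vehicle plus submaximal agonist and 100% = vehicle plus saturating agonist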
# NPY-Y2 antag: NPY-Y2 receptor antagonists, primary screen, cell-based | NPY-Y2 expressing cells, antagonist mode | actives 0.99% (n = 140,000) | inhibition, % at 2.7 µM | Neuropeptide Y receptor type 2 (Homo sapiens), P49146; in the data active = inhibition above about 17%;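 note: 0% = vehicle with agonist challenge and 100% = reference antagonist with challenge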
# NPY-Y1 PAM-ag: NPY-Y1 receptor potentiators or agonists, primary screen, cell-based. Neuropeptide Y receptor type 1 (Homo sapiens), P25929. NPY-Y1 expressing cells, potentiator/agonist activation. activation, % at 3.6 µM. actives 0.37% (n = 220,000). AID 1304, 2008; in the data active = activation above about 33%, passing the limit was not always enough;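 note: cells stimulated with NPY at EC10 then isoproterenol at EC100; 0% = low agonist plus stimulus and 100% = saturating agonist plus stimulus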
# * marks the source's active call; other numbers are inactive results; / = no result shown; + = active, no number; ! = not confirmed by another sample.
SMILES,EP2 antag,NPY-Y1 antag,EP2 mod,NPY2 pot ag,NPY-Y2 antag,NPY-Y1 PAM-ag
CCN(CC)CCNCC(=O)Nc1nc(C)cs1,15,/,17,/,/,/
Cc1ccc(C)c2[nH]c(=O)c(CN(Cc3ccccc3)C(=S)NCCCN(C)C)cc12,12,/,-100,/,/,/
CCN(CC)c1ccc(NC(=O)CN2CCN(S(=O)(=O)c3cc(Cl)ccc3OC)CC2)cc1,3,-11,-15,33*,-2,53*
O=C(O)/C=C\C(=O)Nc1ccccc1C(=O)N1CCN(c2ccc(Cl)cc2)CC1,12,2,7,31*,1,91*
COc1ccc(CNC(=O)Cn2nc(C)n3c(cc4occc43)c2=O)cc1,9,/,-18,/,/,/
C/C(=N\NC(=O)c1nn(C)cc1Br)c1cccc(NC(=O)C(C)(C)C)c1,10,-8,8,41*,1,103*
O=C(Cn1cnc([N+](=O)[O-])n1)N/N=C/c1ccccc1O,10,-5,16,-9,-1,3
O=[N+]([O-])c1c(Nc2ccccn2)cc(Cl)c2nonc12,56*,/,-88,-59,/,-21
Cc1ccccc1-n1nc(CSc2nc3ccccc3[nH]2)c(-c2ccccc2)c1N,9,12,21,11,8,-2
Cc1nc2c(c(=O)[nH]1)CCN(Cc1ccc(N(C)CCO)cc1)C2,8,/,-32,/,/,/
O=C(CN1C(=O)[C@H]2CCCN2C(=O)c2ccccc21)NC1CC1,2,/,3,/,/,/
O=C(O)CCSc1nnc(-c2ccc3c(c2)OCO3)o1,7,12,6,-33,14,-44
COc1ccc(N=c2oc3cc(O)ccc3cc2C(=O)NCC2CCCO2)c(OC)c1 (configuration not stated),0,30*,4,-10,31*,-20
COc1ccc2[nH]c3nc(SCC(=O)Nc4ccc(C(=O)O)cc4)nnc3c2c1,13,/,-25,/,/,/
O=C(O)c1cc2sccc2n1Cc1ccccc1,9,/,14,/,/,/
O=C(Nc1ccc2c(c1)OCO2)C1CCN(c2ccc(S(=O)(=O)N3CCCC3)cc2)CC1,12,/,3,/,/,/
COc1ccccc1CNS(=O)(=O)c1cccc(S(=O)(=O)N2CCCC2)c1,10,/,-44,/,/,/
CCOC(=O)C(C)n1nc(C)n2c(cc3sc(C)cc32)c1=O (configuration not stated),/,/,-3,/,/,/
O=c1[nH]c2ccc(Cl)cc2c(O)c1-c1ccccc1,15,3,3,1,18*,13
CCOc1ccccc1CN1CCN(Cc2[nH]c3ccccc3c2C)CC1CCO (configuration not stated),3,21*,-28,-13,/,-26
CCc1ccc2[nH]c(=O)c(CN(CCN3CCOCC3)C(=S)NC)cc2c1,3,/,-2,/,/,/
CCOc1ccc2c(ccc(/C=C/c3cc(C)c4cccnc4c3O)[n+]2C)c1,52*,/,50,/,/,/
Cc1cccc(NC(=O)N2CCC(NC(=O)C(C)(C)C)CC2)c1,20,/,-18,/,/,/
CC(=O)c1c(C)nc2ccc(Br)cc2c1-c1ccccc1,5,22*,57,-11,/,-13
O=[N+]([O-])c1cc(C(F)(F)F)ccc1NC1CCN(Cc2ccccc2)CC1,8,/,61*,-16,/,-4
SMILES,EP2 antag,NPY-Y1 antag,EP2 mod,NPY2 pot ag,NPY-Y2 antag,NPY-Y1 PAM-ag
COc1nccnc1NS(=O)(=O)c1ccc(NC(=S)NC(=O)/C=C/c2ccc(F)cc2)cc1,66*,10,-64,10,3,4
Cc1onc(-c2ccccc2Cl)c1C(=O)Nc1sc2c(c1C(N)=O)CCC(C)C2 (configuration not stated),/,5,62*,0,-2,-21
Cc1ccc(CN2CC(C(=O)Nc3ccc(F)c([N+](=O)[O-])c3)CC2=O)cc1 (configuration not stated),8,-10,-66,70*,/,81*
O=c1c2c3c(sc2[nH]c(=S)n1Cc1ccco1)CCC3,40*,/,44,-14,/,7
CCc1c(C)sc2nc(C)nc(SCC(=O)Nc3ccccc3OC)c12,9,/,66*,/,/,/
S=C(NCCCN1CCOCC1)NC1CCCC1,93*,-3,3,-8,/,-9
CCn1c(SCC(=O)Nc2ccc(N)cc2)nnc1-c1ccncc1,9,/,9,/,/,/
O=C(Cc1n[nH]c(=O)c2ccccc12)OCC(=O)c1ccc2c(c1)OCCO2,2,3,-16,-1,6,-5
CC(=O)SC(C)CC(=O)Nc1ccccc1 (configuration not stated),18,-19,-1,34*,-7,42*
c1ccc2c(c1)C(=Nn1cnnc1)c1ccccc1-2,28,-5,-10,6,-1,-17
CN1[C@@H]2CC[C@H]1CC(OC(c1ccccc1)c1ccccc1)C2 (some centres not stated),57*,/,-15,/,/,/
COc1ccc2[nH]c(=O)c(CN(Cc3cccs3)Cc3nnnn3CC3CCCO3)cc2c1 (configuration not stated),8,/,-3,/,/,/
Cn1c(SCC(=O)Nc2ccc(Cl)cc2)nnc1C1CCCCC1,8,/,-12,/,/,/
O=C(Cc1ccsc1)N1CCC(Cn2nc(-c3ccco3)ccc2=O)CC1,/,/,-61,/,/,/
Cc1ccc(Nc2nc(N)c3ccccc3n2)cc1,11,/,-60,/,/,/
Cc1ccccc1CN1CCSc2sccc2C1=O,1,2,62*,14,/,15
CCCN(CCC)CCOc1cc(C)ccc1C(C)C,7,28*,28,-6,27*,-16
N#C/C(=N\Nc1ccccc1)C(N)=S,6,/,9,2,/,1
CC(C)c1ccc(S(=O)(=O)/N=C2/C=C(Sc3ncn[nH]3)C(=O)c3ccccc32)cc1,122*,2,-27,-2,1,-43
COc1ccc(C(=O)NC2CCCCCC2)cc1S(=O)(=O)N1CCCC1,4,5,-47,0,/,10
O=C1c2ccccc2C(=O)N1C1(C(=O)NC2(C(=O)O)CCCC2)CCCC1,42*,/,18,/,/,/
CCOC(=O)C(=CNNc1cccc(Cl)c1)C(=O)OCC,9,/,-7,54*,/,62*
CSc1nc(=S)c2[nH]c(=S)[nH]c2[nH]1,45*,/,24,1,/,4
S=c1nc(-c2ccccc2)n(Cc2cccnc2)c2c1CCCC2,12,/,19,-1,/,19
